Published values of several laboratories.
Lines come from different studies, so protocols differ.
Target: Serine/threonine-protein kinase WNK2 (WNK2, Homo sapiens, UniProt Q9Y3S1)

CCC(=N\O)/C(C)=C/c1ccc(F)cc1 — remaining binding (cell-free assay, competition with immobilised ligand; 1 µM): 80%
C[C@@H]1CCN(c2nccc(-c3cnn4ncccc34)n2)C1 — remaining binding (binding; 1 µM): 100%
c1cncc(-c2cccc(Nc3nccc(NC4CCCCC4)n3)c2)c1 — remaining binding (binding, competition with immobilised ligand; 10 µM): 100%
N[C@H]1CCN(c2nccc(-c3cnn4ncccc34)n2)C1 — remaining binding (binding; 1 µM): 100%
CC1=C(C#N)[C@@H](c2ccc3[nH]nc(C)c3c2)C(C#N)=C(c2ccc(Cl)cc2)N1 — remaining binding (cell-free assay, competition with immobilised ligand; 1 µM): 100%
COc1cnc(Nc2cccc(S(N)(=O)=O)c2)nc1N1CCN(c2ccccc2)C(=O)C1 — remaining binding (binding, competition with immobilised ligand; 1 µM): 100%
O=C(c1ccc(Nc2nccc(-c3cc4ccccc4s3)n2)cc1)N1CCC(N2CCCC2)CC1 — remaining binding (binding, competition with immobilised ligand; 1 µM): 87%
Cc1nc(Cc2cccc(C(F)(F)F)c2)sc1-c1ccc(C(N)=O)nc1 — remaining binding (cell-free assay, competition with immobilised ligand; 1 µM): 100%
Nc1ncc2c(n1)-c1c([nH]c3ccc(C#CC4CC4)cc13)CCCC2 — remaining binding (binding, competition with immobilised ligand; 1 µM): 100%
O=C(NCCCN1CCOCC1)c1ccc(Nc2ncc(Cl)c(-c3ccc(Cl)s3)n2)cc1 — remaining binding (binding, competition with immobilised ligand; 1 µM): 92%
FC(F)(F)Oc1cccc(-c2cnc3ccc(-c4ccncc4)nn23)c1 — remaining binding (binding, competition with immobilised ligand; 5 µM): 86%
CCS(=O)(=O)c1cc2cc(C[C@@](O)(CC(C)(C)c3ccc(F)cc3C(N)=O)C(F)(F)F)[nH]c2cn1 — remaining binding (cell-free assay, competition with immobilised ligand; 1 µM): 46%
COc1ncc2cc3ccccc3nc2c1C#N — remaining binding (cell-free assay, competition with immobilised ligand; 5 µM): 100%
Cc1cnn2ncc(-c3ccnc(N(C)C)n3)c2c1 — remaining binding (binding; 1 µM): 100%
CCc1ccccc1C(=O)Nc1n[nH]c2c(C)c(F)c(C3C(C#N)=C(C)N(C)C(C)=C3C#N)cc12 — remaining binding (cell-free assay, competition with immobilised ligand; 1 µM): 100%
COc1ccnn2ncc(-c3ccnc(N(C)C)n3)c12 — remaining binding (binding; 1 µM): 100%
O=C(c1ccc(Nc2ncc(Cl)c(-c3ccc(Cl)s3)n2)cc1)N1CCC(N2CCCC2)CC1 — remaining binding (binding, competition with immobilised ligand; 1 µM): 88%
c1cnn2ncc(-c3ccnc(N4CCC45COC5)n3)c2c1 — remaining binding (binding; 1 µM): 78%
Cc1c[nH]c2nccc(Oc3c(F)cc(Nc4cc(Cl)nc(N)n4)cc3F)c12 — remaining binding (cell-free assay, competition with immobilised ligand; 0.1 µM): 96%
O=C(NCC1CCOCC1)c1n[nH]cc1NC(=O)c1c(F)cccc1F — remaining binding (binding, competition with immobilised ligand; 1 µM): 81%
CC1CCCN1c1nccc(-c2cnn3ncccc23)n1 (stereo not drawn) — remaining binding (binding; 1 µM): 100%
